SR-BI DiI-HDL act – enhances SR-BI lipid uptake from DiI-HDL | CHO ldlA[mSR-BI] cells, DiI-HDL uptake fluorescence, 3 h; 100 = double the neutral-control signal | activation, % at 12.5 µM | 0.096% of 320,000 active | AID 504775;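 active = mean replicate activation of at least 60% and every replicate at or above 60%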
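material = CHO ldlA[mSR-BI] cells | medium = Ham's F12 with 0.5% BSA, HEPES 25 mM, pH 7.4 | reagent = fluorescent DiI-HDL, 10 µg/mL final | compound dosing = single-point compound dose | incubation = 3 h, 37 °C | measured by = bottom-read fluorescence, 550/595 nm | measure = HDL uptake via cellular fluorescence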
S100A4 MyoIIA – blocks human S100A4 binding to myosin IIA peptide. inhibition, % at 10.7 µM. 0.14% of 360,000 active. S100A4/TAMRA-MyoIIA peptide fluorescence polarization. P26447;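 active = mean inhibition of at least 70% across replicates, with every replicate also reaching that level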
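Material: S100A4 monomer (human). Medium: Calcium-containing HEPES buffer, pH 7.2. Probe or stimulus: labelled myosin peptide probe, 5 nM. Compound dosing: one concentration per compound. Timing: polarization read 5 min after assay mix addition, stable 5–60 min. Benchmarks: DMSO as neutral control, TFP as positive control.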
dFosB act – activators of mouse delta FosB homodimer. AID 493131. activation, % at 25 µM. 0.99% of 340,000 active. purified delta FosB, TAMRA-CDK5 oligo fluorescence polarization; percent of positive-control signal above neutral wells. P13346;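 active = mean activation above about 17%, with every replicate also reaching it, limit read from the data, passing the limit was not always enough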
SR-BI DiI inh – inhibitors of mouse SR-BI mediated HDL lipid uptake; 0.96% of 320,000 active; ldlA[mSR-BI] CHO cells, DiI-HDL uptake fluorescence, 3 h; inhibition, % at 12.5 µM; Q61009;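 active = mean replicate inhibition of at least 70% and a set share of replicates each scoring 70 or more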
RAD54 inh – inhibitors of human RAD54 branch migration; inhibition, % at 10.4 µM; RAD54 Holliday junction branch migration, FAM/BHQ fluorescence; 0.14% of 360,000 active; Q92698; AID 602329;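 active = mean normalized replicate activity at least 40 and at least half of replicates scoring 40 or more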;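 note: inhibitors cause a drop in the FAM fluorescence signal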
PvdQ inh – blocks Pseudomonas aeruginosa PvdQ acylase activity | purified PvdQ acylase, fluorescence plate reader | inhibition, % at 10 µM | 0.063% of 340,000 active | AID 488965; in the data active = inhibition above about 30%, passing the limit was not always enough
Numbers stand for hits; 0 = inactive; ? = inconclusive; - = no result given. In the library only some 1.6% were active in any assay of this set; here they are far more common.

SMILES	SR-BI DiI-HDL act	S100A4 MyoIIA	dFosB act	SR-BI DiI inh	RAD54 inh	PvdQ inh
Cc1cc(C)c2sc(NNC(=O)c3ccc(S(=O)(=O)N4CCc5ccccc5C4)cc3)nc2c1	0	0	0	146	0	0
CN(C(=O)C(C)(C)C)c1ccc(OCC(=O)N2CCc3ccccc3C2)cc1	0	0	0	95	0	0
CCOC(=O)C1CCCN(C(=O)c2cc(-c3ccc(C)cc3)on2)C1 (centres undefined)	0	-	0	0	0	0
COc1ccc(CCNC(=O)c2cc([N+](=O)[O-])cc([N+](=O)[O-])c2)cc1OC	0	0	0	73	0	0
O=c1c2ccccc2c2ccccc2c(=O)n1Cc1ccc2c(c1)OCO2	-	0	-	-	-	-
CC1(C)CC2(CC(c3ccccc3)c3ccc(O)cc3O2)NC(=S)N1 (centres undefined)	0	0	0	72.0	-	0
NC(=S)N/N=C/c1ccc(-c2cc(Cl)ccc2Cl)o1	0	0	0	98.8	0	0
O=C(N/N=C/c1cc(Br)ccc1O)c1cccc(N2CCCC2=O)c1	0	-	0	106	-	0
COc1ccccc1NCc1cc(=O)oc2c(C)c(O)ccc12	0	0	0	73	0	0
Cc1cc(C)cc(C(=O)NC(=S)Nc2ccc(-c3cc4ccccc4oc3=O)cc2)c1	0	-	0	0	0	0
COCC(=O)Nc1ccc2c(c1)OC[C@@H](C)N(Cc1cccc(F)c1)C[C@H](C)[C@@H](OC)CN(C)C2=O	-	0	-	-	0	-
CC[n+]1c(/C=C2\Sc3ccccc3N2C)ccc2cccc(C)c21	0	0	0	75.8	0	0
CC(C)c1ccc(-c2nc(N3CCCC3)nc3n[nH]c(N)c23)cc1	0	-	0	0	0	0
CO[C@@H]1CN(C)C(=O)c2ccc(NC(=O)Nc3cccc(Cl)c3)cc2OC[C@H](C)N(C(=O)Nc2c(C)noc2C)C[C@H]1C	-	0	-	-	-	-
O=C(CN1C(=O)/C(=C/c2ccc(Cl)cc2)SC1=S)NC1C=CS(=O)(=O)C1 (centres undefined)	0	0	23	0	0	0
Cc1cccn2c(=O)c3cc(C(=O)NC4CCCC4)c(=N)n(CCc4ccccc4)c3nc12	0	0	0	0	0	0
Cc1ccc2cccc(Oc3ncnc4sc(C)c(C)c34)c2n1	0	0	0	77	-	0
COc1ccc(NC(=O)N(C)C[C@H]2Oc3ccc(NS(=O)(=O)c4ccc(F)cc4)cc3CC(=O)N([C@H](C)CO)C[C@H]2C)cc1	-	0	-	-	-	-
COc1ccc(-c2noc(N3CCC(C(=O)Nc4ccc(OC)cc4OC)CC3)n2)cc1	0	0	0	?	0	0
CCOc1ccccc1-c1cc(C(=O)N/N=C/c2ccc(O)c(OC)c2)c2ccccc2n1	0	-	25	0	-	0
CC1CN(c2ccc([N+](=O)[O-])c(NCCOc3ccc(Cl)cc3)c2)CC(C)N1 (centres undefined)	0	0	37	0	0	0
CC(C)c1cc(-c2cc(-c3ccccc3)on2)nc(NC2CCCC2)n1	0	0	0	75	0	0
COC(=O)[C@H]1[C@H](CO)[C@H]2Cn3c(ccc(/C=C/c4ccccc4)c3=O)[C@H]2N1C(=O)C1CCCC1	-	0	-	-	0	-
COc1cc2c3nnc(-c4ccc(F)cc4)c-3cn(Cc3ccccc3)c2cc1OC	0	0	19	0	0	0
O=C(N/N=C/c1ccc[nH]1)c1sc2ccccc2c1Cl	0	-	0	75	0	0
SMILES	SR-BI DiI-HDL act	S100A4 MyoIIA	dFosB act	SR-BI DiI inh	RAD54 inh	PvdQ inh
CCOC(=O)C1=C(COC(=O)/C=C/c2cc(OC)c(OC)c(OC)c2)NC(=O)NC1C (centres undefined)	0	0	0	81	0	0
Cc1noc(C)c1NC(=O)Nc1ccc2c(c1)C(=O)N([C@H](C)CO)C[C@@H](C)[C@H](CN(C)C(=O)Nc1ccc(F)cc1)O2	-	0	-	-	0	-
COc1ccc(NC(=O)c2ccc(NC(=O)c3ccco3)cc2)c(OC)c1	0	0	0	82	0	0
COc1ccc(-c2csc(NC(=S)NC(=O)/C=C/c3ccco3)n2)cc1Br	0	0	0	0	0	0
COc1cc2c(cc1NC(=O)c1cc(-c3cccnc3)nc3ccc(C)cc13)oc1ccccc12	0	0	0	78.3	-	0
CC(CC(=O)NCc1ccc(Cl)cc1)S(=O)(=O)c1ccc2c(c1)NC(=O)CO2 (centres undefined)	0	0	0	0	0	0
COc1cccc(NC(=O)N[C@H]2CC[C@H](CC(=O)NCc3ccncn3)O[C@H]2CO)c1	-	0	-	-	0	-
CC(C)CCNC(=O)c1cccc(Cl)c1	0	-	0	0	0	39.2
O=C(C[C@@H]1CC[C@H](NC(=O)Nc2ccc(C(F)(F)F)cc2)[C@H](CO)O1)NCc1cc(F)cc(F)c1	-	0	-	-	0	-
CC(=O)Oc1cc2c(cc1Cl)C(c1cccs1)CC1(CC(C)(C)NC(=S)N1)O2 (centres undefined)	0	0	0	75.2	-	0
COc1ccc(-c2nnn(Cc3ccccc3)n2)cc1OC	0	0	0	0	0	0
O=C(c1ccc(F)cc1)N1CC(=O)N2[C@H](CO)[C@H](c3ccc(C#CC4CCCC4)cc3)[C@H]2C1	-	0	-	-	-	-
C[C@@H]1CN([C@@H](C)CO)C(=O)c2cc(NC(=O)Nc3ccccc3)ccc2O[C@@H]1CN(C)CC1CC1	-	0	-	-	0	-
COc1ccc(NC(=O)/C(C#N)=C/c2ccc(OCCN3CCOCC3)c(OC)c2)c(OC)c1	0	-	0	75	0	0
Cn1cccc1-c1nc2ccc(NC(=O)c3ccc([N+](=O)[O-])cc3)cc2[nH]1	0	-	0	86.9	0	0
CCC(=O)N1C[C@@H](C)[C@H](OC)CN(C)C(=O)c2cc(NC(=O)Nc3cccc(F)c3)ccc2OC[C@H]1C	-	0	-	-	0	-
N#CC(OC(=O)c1ccccc1)c1cccc([N+](=O)[O-])c1 (centres undefined)	0	0	0	0	0	72
CCc1cc(=O)oc2cc3occ(-c4ccc(OC)c(F)c4)c3cc12	0	0	?	76.4	0	0
O=C(Nc1ccc2c(c1)OCO2)N[C@H]1CC[C@H](CC(=O)N2CCN(c3ccccc3)CC2)O[C@H]1CO	-	0	-	-	0	-
CCOC(=O)Cc1csc(NC(=O)c2sc3nc4c(C)cc(C)cc4cc3c2N)n1	0	-	0	80	0	0
Cc1cn2c(N)c(/C=C3\C=Nc4ccccc43)c(=O)nc2s1	-	0	19	-	-	0
COc1cc(/C=N/NC(=O)c2cccc(NC(=O)c3ccccc3)c2)ccc1O	0	0	0	0	0	0
Cc1ccc(NC(=O)Cn2nnc(C(=O)NCc3ccccc3)c2N)cc1C	0	0	0	0	0	0
C[C@H]1CN([C@@H](C)CO)C(=O)Cc2cc(NC(=O)C3CC3)ccc2O[C@@H]1CN(C)S(=O)(=O)c1ccc(F)cc1	-	0	-	-	0	-

Source: PubChem (Broad Institute)
